In ChEMBL document CHEMBL1212730, “Augmented photoswitching modulates immune signaling” (Nat Chem Biol, 2009):
Each block holds one compound with its values, some of them ahead of it. Active and inactive are the calls of the source. The rule behind the calls is not given here.

How the values were obtained:
[1] = target: T1, Peptidyl-prolyl cis-trans isomerase A (Homo sapiens, UniProt P62937); test: Inhibition of PPIase activity of cyclophilin 18 by protease coupled assay
Target sequence in this assay (P62937 whole entry): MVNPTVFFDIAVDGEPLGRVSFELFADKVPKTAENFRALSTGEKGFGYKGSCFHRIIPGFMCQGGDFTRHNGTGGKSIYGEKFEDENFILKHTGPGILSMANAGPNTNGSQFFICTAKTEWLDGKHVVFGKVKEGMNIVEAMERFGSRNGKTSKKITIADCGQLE

[2] = target: T1, Peptidyl-prolyl cis-trans isomerase A; test: Binding affinity to streptavidin-coupled biotin-labeled cyclophilin 18 assessed as reduction in [33P] phosphatase activity of calcineurin by protease coupled assay
Target sequence in this assay (P62937 whole entry): as above

[3] = target: T1, Peptidyl-prolyl cis-trans isomerase A; test: Binding affinity to cyclophilin 18 assessed as reduction in calcineurin activity by protease coupled assay
Procedure, shortened: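 Cyp18 PPIase activity measured by a chymotrypsin-coupled protease assay with Suc-Ala-Phe-Pro-Phe-NH-Np as substrate at 7 °C. Cyp18 was 2.5 nM. Compound was tested non-irradiated, irradiated at 740 nm for 45 min, or irradiated and then kept dark overnight, with DMSO as control. Data are means ± s.d.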
Target sequence in this assay (P62937 whole entry): as above

[4] = target: T2, Protein phosphatase 3 catalytic subunit alpha (Homo sapiens, UniProt Q08209); test: Inhibition of calcineurin-mediated NFAT activation in human Jurkat cells by luciferase reporter gene assay; format: cell-based
Procedure, shortened: (§1)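 Cells were pretreated with non-irradiated compound, then either kept dark or irradiated at 740 nm for 1 h before PMA/ionomycin stimulation. Luciferase was read in lysed cells. Data are means ± s.d.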

[5] = target: T2, Protein phosphatase 3 catalytic subunit alpha; test: Inhibition of calcineurin-mediated NFAT activation in human Jurkat cells measured after 45 min of irradiation with 740 nm light by luciferase reporter gene assay; format: cell-based
[6] = target: T1, Peptidyl-prolyl cis-trans isomerase A; conditions: 10 uM
Target sequence in this assay (P62937 whole entry, looked up): as the sequence (P62937 whole entry) above

[7] = target: T1, Peptidyl-prolyl cis-trans isomerase A; test: Binding affinity to cyclophilin 18 by protease coupled assay
Target sequence in this assay (P62937 whole entry): as above

[8] = target: T1, Peptidyl-prolyl cis-trans isomerase A; conditions: Blood, 50 to 200 nM
Target sequence in this assay (P62937 whole entry, looked up): as the sequence (P62937 whole entry) above

[9] = target: T1, Peptidyl-prolyl cis-trans isomerase A; conditions: Blood, 50 to 200 nM; remark: listed apart in the source
Target sequence in this assay (P62937 whole entry, looked up): as the sequence (P62937 whole entry) above

[10] = target: T1, Peptidyl-prolyl cis-trans isomerase A; conditions: Blood, Lysate, 50 to 200 nM
Target sequence in this assay (P62937 whole entry, looked up): as the sequence (P62937 whole entry) above

[11] = target: T1, Peptidyl-prolyl cis-trans isomerase A; test: Binding affinity to cyclophilin 18 assessed as reduction in [33P]phosphatase activity of calcineurin by protease coupled assay
Procedure, shortened: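 Calcineurin phosphatase activity measured at 30 °C with 33P-labeled phosphocasein. CaN was 3.5 nM, with Cyp18 at the desired concentrations and 10 µM compound, either irradiated at 740 nm for 45 min or non-irradiated, with or without streptavidin. The inhibitor concentration refers to the Cyp18–compound complex. Data are means ± s.d.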
Target sequence in this assay (P62937 whole entry): as above

[12] = target: T1, Peptidyl-prolyl cis-trans isomerase A; conditions: 200 nM
Target sequence in this assay (P62937 whole entry, looked up): as the sequence (P62937 whole entry) above

PBMC [13] = test: Immunosuppressive activity in human PBMC assessed as decrease in PMA/ionomycin-induced IL-2 production measured at 4 hrs interval post irradiation of 45 mins with 740 nm light by flow cytometry; format: functional, cell-based
PBMC [14] = test: Immunosuppressive activity in human PBMC assessed as decrease in PMA/ionomycin-induced IL-2 production measured at 4 hrs interval by flow cytometry; format: functional, cell-based
PBMC [15] = test: Immunosuppressive activity in streptavidin-stimulated human PBMC assessed as decrease in PMA/ionomycin-induced IL-2 production measured at 4 hrs interval post irradiation of 45 mins with 740 nm light by flow cytometry; format: functional, cell-based
PBMC [16] = test: Immunosuppressive activity in streptavidin-stimulated human PBMC assessed as decrease in PMA/ionomycin-induced IL-2 production measured at 4 hrs interval by flow cytometry; format: functional, cell-based
[17] = target: T2, Protein phosphatase 3 catalytic subunit alpha; test: Inhibition of calcineurin-mediated streptavidin-coupled NFAT activation in human Jurkat cells by luciferase reporter gene assay; format: cell-based; procedure, shortened: as §1
[18] = target: T2, Protein phosphatase 3 catalytic subunit alpha; test: Inhibition of calcineurin-mediated streptavidin-coupled NFAT activation in human Jurkat cells measured after 45 min of irradiation with 740 nm light by luciferase reporter gene assay; format: cell-based

IC50 [1]: 4.75 nM | IC50 [2]: 227 nM
Structure (SMILES): C/C=C/C[C@@H](C)[C@@H](O)[C@H]1C(=O)N[C@@H](CC)C(=O)N(C)CC(=O)N(C)[C@@H](CC(C)C)C(=O)N[C@@H](C(C)C)C(=O)N(C)[C@@H](CC(C)C)C(=O)N[C@@H](C)C(=O)N[C@H](COCC(=O)Nc2ccc(/N=N/c3ccccc3)cc2)C(=O)N(C)[C@@H](CC(C)C)C(=O)N(C)[C@@H](CC(C)C)C(=O)N(C)[C@@H](C(C)C)C(=O)N1C

Structure (SMILES): C/C=C/C[C@@H](C)[C@@H](O)[C@H]1C(=O)N[C@@H](CC)C(=O)N(C)CC(=O)N(C)[C@@H](CC(C)C)C(=O)N[C@@H](C(C)C)C(=O)N(C)[C@@H](CC(C)C)C(=O)N[C@@H](C)C(=O)N[C@H](COCC(=O)Nc2ccc(/N=N/c3ccc(NC(=O)COC[C@H]4NC(=O)[C@H](C)NC(=O)[C@H](CC(C)C)N(C)C(=O)[C@H](C(C)C)NC(=O)[C@H](CC(C)C)N(C)C(=O)CN(C)C(=O)[C@H](CC)NC(=O)[C@H]([C@H](O)[C@H](C)C/C=C/C)N(C)C(=O)[C@H](C(C)C)N(C)C(=O)[C@H](CC(C)C)N(C)C(=O)[C@H](CC(C)C)N(C)C4=O)cc3)cc2)C(=O)N(C)[C@@H](CC(C)C)C(=O)N(C)[C@@H](CC(C)C)C(=O)N(C)[C@@H](C(C)C)C(=O)N1C
IC50 [1]: 206 nM | IC50 [3]: 487 nM | IC50 [4]: 358 nM | IC50 [5]: 140 nM | inhibition [6]: 30%

IC50 [1]: 2.79 nM | IC50 [7]: 147 nM
Structure (SMILES): C/C=C/C[C@@H](C)[C@@H](O)[C@H]1C(=O)N[C@@H](CC)C(=O)N(C)CC(=O)N(C)[C@@H](CC(C)C)C(=O)N[C@@H](C(C)C)C(=O)N(C)[C@@H](CC(C)C)C(=O)N[C@@H](C)C(=O)N[C@H](COCC(=O)Nc2ccc(/N=N\c3ccccc3)cc2)C(=O)N(C)[C@@H](CC(C)C)C(=O)N(C)[C@@H](CC(C)C)C(=O)N(C)[C@@H](C(C)C)C(=O)N1C

Structure (SMILES): C/C=C/C[C@@H](C)[C@@H](O)[C@H]1C(=O)N[C@@H](CC)C(=O)N(C)CC(=O)N(C)[C@@H](CC(C)C)C(=O)N[C@@H](C(C)C)C(=O)N(C)[C@@H](CC(C)C)C(=O)N[C@@H](C)C(=O)N[C@H](COCC(=O)Nc2ccc(/N=N/c3ccc(NC(=O)CCCC[C@@H]4SC[C@@H]5NC(=O)N[C@@H]54)cc3)cc2)C(=O)N(C)[C@@H](CC(C)C)C(=O)N(C)[C@@H](CC(C)C)C(=O)N(C)[C@@H](C(C)C)C(=O)N1C
inhibition [8]: Active | inhibition [9]: Active | inhibition [6]: 30% | inhibition [10]: Active

Structure (SMILES): C/C=C/C[C@@H](C)[C@@H](O)[C@H]1C(=O)N[C@@H](CC)C(=O)N(C)CC(=O)N(C)[C@@H](CC(C)C)C(=O)N[C@@H](C(C)C)C(=O)N(C)[C@@H](CC(C)C)C(=O)N[C@@H](C)C(=O)N[C@H](COCC(=O)Nc2ccc(/N=N\c3ccc(NC(=O)CCCC[C@@H]4SC[C@@H]5NC(=O)N[C@@H]54)cc3)cc2)C(=O)N(C)[C@@H](CC(C)C)C(=O)N(C)[C@@H](CC(C)C)C(=O)N(C)[C@@H](C(C)C)C(=O)N1C
IC50 [11]: 950 nM | inhibition [8]: Active | inhibition [9]: Active

Structure (SMILES): C/C=C/C[C@@H](C)[C@@H](O)[C@H]1C(=O)N[C@@H](CC)C(=O)N(C)CC(=O)N(C)[C@@H](CC(C)C)C(=O)N[C@@H](C(C)C)C(=O)N(C)[C@@H](CC(C)C)C(=O)N[C@@H](C)C(=O)N[C@H](COCC(=O)Nc2ccc(/N=N\c3ccc(NC(=O)COC[C@H]4NC(=O)[C@H](C)NC(=O)[C@H](CC(C)C)N(C)C(=O)[C@H](C(C)C)NC(=O)[C@H](CC(C)C)N(C)C(=O)CN(C)C(=O)[C@H](CC)NC(=O)[C@H]([C@H](O)[C@H](C)C/C=C/C)N(C)C(=O)[C@H](C(C)C)N(C)C(=O)[C@H](CC(C)C)N(C)C(=O)[C@H](CC(C)C)N(C)C4=O)cc3)cc2)C(=O)N(C)[C@@H](CC(C)C)C(=O)N(C)[C@@H](CC(C)C)C(=O)N(C)[C@@H](C(C)C)C(=O)N1C
IC50 [1]: 30 nM | IC50 [3]: 266 nM | inhibition [12]: Active

IC50 [4]: 75 nM | IC50 [5]: 49 nM
Structure (SMILES): C/C=C/C[C@@H](C)[C@@H](O)[C@H]1C(=O)N[C@@H](CC)C(=O)N(C)CC(=O)N(C)[C@@H](CC(C)C)C(=O)N[C@@H](C(C)C)C(=O)N(C)[C@@H](CC(C)C)C(=O)N[C@@H](C)C(=O)N[C@H](COCC(=O)Nc2ccc(N=Nc3ccccc3)cc2)C(=O)N(C)[C@@H](CC(C)C)C(=O)N(C)[C@@H](CC(C)C)C(=O)N(C)[C@@H](C(C)C)C(=O)N1C

Structure (SMILES): C/C=C/C[C@@H](C)[C@@H](O)[C@H]1C(=O)N[C@@H](CC)C(=O)N(C)CC(=O)N(C)[C@@H](CC(C)C)C(=O)N[C@@H](C(C)C)C(=O)N(C)[C@@H](CC(C)C)C(=O)N[C@@H](C)C(=O)N[C@H](COCC(=O)Nc2ccc(N=Nc3ccc(NC(=O)CCCC[C@@H]4SC[C@@H]5NC(=O)N[C@@H]54)cc3)cc2)C(=O)N(C)[C@@H](CC(C)C)C(=O)N(C)[C@@H](CC(C)C)C(=O)N(C)[C@@H](C(C)C)C(=O)N1C
IC50 [4]: 135 nM | IC50 [5]: 89 nM | Activity (PBMC [13]): Active | Activity (PBMC [14]): Active | Activity (PBMC [15]): Active | Activity (PBMC [16]): inactive | IC50 [17]: 16.4 µM | IC50 [18]: 1400 nM
